Compounds with a hit are over-represented: about 3.4% of the library has one in this group of screens.
MLL AF4-AF9 inh: inhibitors of human MLL-AF4/AF9 interaction; P42568; AlphaScreen, biotin-AF4 peptide binding to FLAG-AF9; inhibition, % at 10 µM; hit rate 0.47% among 350,000;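 active = every replicate reaching a set inhibition limit, whatever the replicate mean, cut at about 25% in these data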;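 note: 0% = plate neutral control median and 100% = total signal loss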
SIRT5 inh: sirtuin-5 (human) deacylase inhibition. Q9NXA8. Purified SirT5, succinyl-peptide AMC, trypsin-coupled fluorescence. inhibition, % at 15 µM. hit rate 1.1% among 330,000; in the data active = inhibition above about 15%
Target sequence (Q9NXA8 whole entry, looked up): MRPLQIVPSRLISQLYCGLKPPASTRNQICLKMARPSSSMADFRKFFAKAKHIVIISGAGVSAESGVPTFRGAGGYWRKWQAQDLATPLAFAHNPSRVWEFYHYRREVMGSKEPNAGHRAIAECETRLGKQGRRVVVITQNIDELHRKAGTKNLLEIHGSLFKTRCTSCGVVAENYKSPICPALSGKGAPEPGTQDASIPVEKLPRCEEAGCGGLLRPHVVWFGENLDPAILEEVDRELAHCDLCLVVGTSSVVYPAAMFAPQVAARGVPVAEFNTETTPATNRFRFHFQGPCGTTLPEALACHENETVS
S100A4 inh HTS: S100A4-myosin IIA interaction inhibition; S100A4/TAMRA-MyoIIA peptide fluorescence polarization; inhibition, % at 10.7 µM; hit rate 0.14% among 360,000; AID 652163;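 active = mean inhibition of at least 70% across replicates, with every replicate also reaching that level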
Target sequence (P26447 whole entry, looked up): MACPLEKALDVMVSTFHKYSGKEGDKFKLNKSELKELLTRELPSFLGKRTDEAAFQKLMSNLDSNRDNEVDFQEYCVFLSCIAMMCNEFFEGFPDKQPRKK
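Test system: S100A4 monomer protein; Medium: HEPES pH 7.2 with CaCl2, KCl, NaCl, DTT, Triton; Probe or stimulus: TAMRA-labelled myosin IIA heavy-chain peptide probe, 5 nM; Doses: one dose per compound; Times: polarization read 5 min after assay mix addition, stable 5–60 min; Benchmarks: neutral control DMSO, positive control TFP.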
E-sel inducer: E-selectin induction on HUVECs. AID 686992. hit rate 0.37% among 260,000. activation, % at 7.58 µM. P16581. HUVEC E-selectin immunofluorescence imaging; normalized: neutral wells 0, TNF-alpha wells 100;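 active = mean E-selectin-positive cell signal at least 10% of the positive control, reached in at least 60% of replicates, without over 20% cell loss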
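System: HUVEC / Compound: single concentration / Signal: immunofluorescence imaging / Read-out: percent E-selectin-positive cells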
ERAP1 inh: blocks human ERAP1 aminopeptidase activity; hit rate 0.15% among 340,000; Q9NZ08; inhibition, % at 10.7 µM; recombinant ERAP1, Leu-AMC fluorescence, 60 min;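 active = mean replicate inhibition of at least 30%, or all replicates individually reaching that 30% level; inactive = mean below 30% and not every replicate reaching it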;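 note: 0% = neutral control wells and 100% = L-leucinethiol positive control wells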
Ecoli rRNA inh: selective bacterial rRNA inhibition in E. coli. E. coli WT GFP vs humanized-ribosome RFP mutants, fluorescence, 24 h; stronger effect = lower value; DMSO median 0, no signal -100. hit rate 1.6% among 350,000. GFP signal change (wild-type ribosome), % (concentration not given with the values);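 active = significant combined selectivity score with lowered wild-type GFP, culture density cut under 30%, mutant RFP and density less affected; inactive = any of these conditions unmet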
Starred values were filed as active, the others as inactive; · = not tested or not shown.

SMILES	MLL AF4-AF9 inh	SIRT5 inh	S100A4 inh HTS	E-sel inducer	ERAP1 inh	Ecoli rRNA inh
C[C@H](NC(=O)C[C@@H]1C[C@H]2c3cc(NC(=O)NC4CCCCC4)ccc3O[C@H]2[C@@H](CO)O1)c1ccccc1	-0.3	-3.2	-13.0	0.9	-0.4	-4.6
O=C(CCCc1ccccc1)Nc1ccnn1C1CCN(Cc2ccccc2)CC1	-2.6	4.5	3.6	·	1.4	5.6
COC(=O)C1=NNC(C(=O)c2ccco2)C1c1ccccc1 (centres undefined)	1.2	21.9*	2.4	·	8.8	17.1
CCNC(=O)C[C@@H]1CC[C@H]2[C@@H](COc3ccc(NC(=O)C4CCCCC4)cc3C(=O)N2C)O1	-1.2	0.7	2.9	-0.1	-0.6	1.7
COc1ccc(C)cc1NC(=O)c1ccc(CN2CCc3ccccc3C2)cc1	-1.9	2.1	-5.8	2.5	1.5	-23.6*
CCN1[C@@H]2c3ccc(-c4ccccc4)c(=O)n3C[C@@H]2[C@@H](CO)[C@@H]1C(=O)Nc1ccccc1	4.2	-4.4	0.4	-0.3	2.0	-6.8
O=C(Nc1ccccc1F)N[C@@H]1CC[C@@H](CCNS(=O)(=O)c2ccc(Cl)cc2)O[C@@H]1CO	-1.9	7.6	16.3	0.5	-0.8	-3.0
Cc1cccc(NC(=S)Nc2ccccn2)c1	0.5	19.8*	0.2	·	·	10.9
COc1ccc(CONc2ncnc3nonc23)cc1[N+](=O)[O-]	1.7	1.4	0.5	·	-0.3	-25.4*
C[C@@H]1CN([C@H](C)CO)C(=O)Cc2cc(NC(=O)Nc3cccc4ccccc34)ccc2O[C@H]1CN(C)Cc1ccc2c(c1)OCO2	-1.0	16.5*	2.9	·	-4.9	-5.9
COc1cccc(S(=O)(=O)Nc2ccc3c(c2)C(=O)N(C)[C@@H]2CC[C@@H](CC(=O)O)O[C@H]2CO3)c1	·	·	·	0.0	·	1.8
C=C(C)CN(CC)C(=O)c1ccc(OC2CCN(S(=O)(=O)N(C)C)CC2)cc1	0.6	17.0*	4.8	·	1.4	-1.4
CC1=NN(C(N)=S)C(=O)C1N=Nc1cccc(C(=O)O)c1 (centres undefined)	-1.8	23.6*	-4.5	·	5.1	14.1
CC(C)C#Cc1ccc2c(c1)O[C@@H](CN(C)C(=O)NC(C)C)[C@@H](C)CN([C@@H](C)CO)S2(=O)=O	·	·	·	-4.2	·	-3.2
COc1cc(/C=C/c2cccc[n+]2C)ccc1OCC(=O)Nc1ccccc1C	0.4	0.9	-0.8	-0.3	3.3	9.0
O=C(O)C/C(=C\c1ccc(N2CCOCC2)c([N+](=O)[O-])c1)c1nc2ccccc2s1	-56.6	-6.9	1.5	1.2	2.4	-25.1*
N#CC1=C(N)Oc2cc(N)ccc2C1c1ccccc1F (centres undefined)	-6.7	-3.4	-1.9	0.6	-6.2	-0.5
C[C@@H]1CN([C@H](C)CO)C(=O)Cc2cc(NS(=O)(=O)c3ccc(F)cc3)ccc2O[C@@H]1CN(C)Cc1ccc(C(F)(F)F)cc1	2.4	22.8*	-4.2	0.0	-1.0	-0.9
CC1CCCN(c2nc(N(C)c3ccccc3)nc(N)c2[N+](=O)[O-])C1 (centres undefined)	15.7	0.0	-5.4	-0.2	5.4	-16.9*
COc1ccc(S(=O)(=O)N(C)C[C@@H]2OCCCC[C@H](C)Oc3ccc(NS(=O)(=O)c4ccc(F)cc4)cc3C(=O)N([C@H](C)CO)C[C@H]2C)cc1	0.2	19.5*	-18.8	-0.2	-0.7	-0.1
COc1ccc(S(=O)(=O)Nc2ccc3c(c2)C(=O)N([C@@H](C)CO)C[C@@H](C)[C@H](CN(C)S(=O)(=O)c2ccc(F)cc2)OCCCC[C@H](C)O3)cc1	1.3	8.4	2.4	0.1	-0.5	6.7
O=C(c1ccccc1)N1CC(=O)N2[C@H](CO)[C@H](c3ccc(-c4ccccc4)cc3)[C@@H]2C1	0.3	1.3	-8.3	0.1	-1.4	-2.9
COc1ccc(S(=O)(=O)Nc2ccc3c(c2)C(=O)N([C@@H](C)CO)C[C@H](C)[C@H](CN(C)C(=O)Nc2cccc4ccccc24)OCCCC[C@@H](C)O3)cc1	-1.1	12.0	6.9	0.0	0.1	1.9
COc1ccc(-n2nc(C#N)c(Cl)cc2=O)cc1	-2.5	-4.8	8.0	-1.9	-1.7	-43.1*
C[C@@H]1CN([C@@H](C)CO)C(=O)c2cc(NS(C)(=O)=O)ccc2O[C@@H](C)CCCCO[C@H]1CN(C)S(=O)(=O)c1ccc(Cl)cc1	-0.2	-5.6	-6.6	-0.1	1.3	-5.4
